# Assay results of several laboratories.
# Protocols differ between the studies behind these lines.
# Target: Serine/threonine-protein kinase DCLK2 (DCLK2, Homo sapiens, UniProt Q8N568)
# Sequence (Q8N568 1-766, as in one of the studies): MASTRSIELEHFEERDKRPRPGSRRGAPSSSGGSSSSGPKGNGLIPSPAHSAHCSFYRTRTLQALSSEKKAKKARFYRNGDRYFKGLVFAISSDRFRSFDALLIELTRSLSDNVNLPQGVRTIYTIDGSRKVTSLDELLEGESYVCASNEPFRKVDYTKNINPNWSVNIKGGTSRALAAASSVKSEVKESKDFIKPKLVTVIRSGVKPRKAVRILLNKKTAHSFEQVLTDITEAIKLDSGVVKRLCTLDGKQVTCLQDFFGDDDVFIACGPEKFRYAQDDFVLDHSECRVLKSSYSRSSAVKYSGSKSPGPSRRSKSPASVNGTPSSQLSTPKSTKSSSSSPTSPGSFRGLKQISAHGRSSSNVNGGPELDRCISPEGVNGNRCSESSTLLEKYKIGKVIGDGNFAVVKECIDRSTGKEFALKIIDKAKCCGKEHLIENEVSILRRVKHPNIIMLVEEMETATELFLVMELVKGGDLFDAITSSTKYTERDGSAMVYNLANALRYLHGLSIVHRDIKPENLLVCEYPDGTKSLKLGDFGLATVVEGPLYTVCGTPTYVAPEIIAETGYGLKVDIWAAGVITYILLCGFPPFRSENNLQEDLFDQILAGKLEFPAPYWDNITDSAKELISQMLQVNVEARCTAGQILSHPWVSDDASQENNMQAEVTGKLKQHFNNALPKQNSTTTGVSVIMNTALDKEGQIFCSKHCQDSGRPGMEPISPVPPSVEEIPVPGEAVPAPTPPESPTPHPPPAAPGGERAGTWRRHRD
SMILES,read-out,mode,technique,concentration,quantity,value
Nc1ncnc2occ(-c3ccc(NC(=O)Nc4cc(C(F)(F)F)ccc4F)cc3)c12,cell-free assay,inhibitor,,20 µM,remaining signal,100%
Cc1c(NC(=O)c2cc(C(N)=O)nc3cc(F)ccc23)c(C(F)(F)F)nn1Cc1ccc(C(C)(C)C)cc1,cell-free assay,,competition with immobilised ligand,1 µM,remaining binding,83%
CNC(=O)c1cc(Oc2ccc(NC(=O)Nc3ccc(Cl)c(C(F)(F)F)c3)cc2)ccn1,cell-free assay,,,0.5 µM,remaining signal,102%
CC(C)(C)c1nc2c(s1)c1nc(N)ncc1c1ccc(NS(=O)(=O)c3c(F)cccc3F)c(F)c12,enzyme activity,inhibitor,radiometric,1 µM,remaining activity,90%
COc1cc2ncnc(Nc3ccc(Oc4ccccc4)cc3C)c2cc1OC,enzyme activity,inhibitor,,1 µM,inhibition,1%
CCN(CC)CCNC(=O)c1c(C)[nH]c(/C=C2\C(=O)Nc3ccc(F)cc32)c1C,enzyme activity,inhibitor,,10 µM,inhibition,69%
CNC(=O)Nc1ccc2c(c1)[C@@]1(CC2)OC(=O)N(CC(=O)N(Cc2ccc(F)cc2)[C@@H](C)C(F)(F)F)C1=O,cell-free assay,,competition with immobilised ligand,1 µM,remaining binding,89%
O=C1Nc2ccc(Cl)cc2C1=Cc1cc(Cl)c(O)c(Cl)c1,cell-free assay,,,0.5 µM,remaining signal,98%
CCN(CC)c1ccc(C2=NNC(=O)CC2C)cc1[N+](=O)[O-] (centres unmarked),enzyme activity,inhibitor,,10 µM,remaining activity,102%
N#Cc1ccc(Nc2ccc3[nH]c(=O)[nH]c3c2)c(Cl)c1,cell-free assay,,competition with immobilised ligand,1 µM,remaining binding,100%
Cc1cc(NC(=O)c2cccc3cc(-c4cccc5[nH]nc(N)c45)ccc23)ccc1F,enzyme activity,inhibitor,,0.1 µM,activity vs control,109%
Cc1ccc(Nc2nccc(N(C)c3ccc4c(C)n(C)nc4c3)n2)cc1S(N)(=O)=O,enzyme activity,inhibitor,,10 µM,inhibition,-19%
O=C1NC(=O)c2cc(Nc3ccc(F)cc3)c(Nc3ccc(F)cc3)cc21,cell-free assay,,,0.5 µM,remaining signal,100%
Cc1noc([C@H]2C[C@@H](c3ccc(C(F)(F)F)cc3)CN(C(=O)N3CCS(=O)(=O)C3)C2)n1,cell-free assay,,competition with immobilised ligand,1 µM,remaining binding,100%
Cn1cncc1C1=CN(c2ncnc3[nH]cnc23)CCS1,enzyme activity,inhibitor,radiometric,2 µM,inhibition,14.2%
O=C(Nc1cnn(-c2csc(C(=O)NC3COC3)c2)c1)Nc1ccccc1Cl,enzyme activity,inhibitor,,5 µM,remaining activity,99.9%
COc1cc(Cl)c(C(=O)N[C@@H](CN[C@H]2CC[C@@H](N)CC2)Cc2ccc(C#N)cc2)cc1-c1ccc(CN[C@H](C)c2ccc(C)cc2)o1,enzyme activity,inhibitor,,1 µM,remaining activity,96%
CCCOc1ccc([C@H]2[C@H](C(=O)O)[C@@H](c3ccc4c(c3)OCO4)CN2CC(=O)Nc2c(CC)cccc2CC)cc1,cell-free assay,,competition with immobilised ligand,1 µM,remaining binding,77%
Cc1ccc(NC(=O)c2ccc(CN3CCN(C)CC3)cc2)cc1Nc1nc(-c2cccnc2)cs1,cell-free assay,,,0.5 µM,remaining signal,102%
COc1ccc2c(c1)O[C@H](c1ccc(OC)c(OC)c1)C[C@@H]2NC(=O)C1(c2ccc3c(c2)OC(F)(F)O3)CC1,cell-free assay,,competition with immobilised ligand,1 µM,remaining binding,98%
CCCOc1ccc(OC)c(F)c1C(=O)c1ccc(C(=O)N[C@@H]2CNC[C@H]2NC(=O)c2ccc3[nH]ncc3c2)cc1,enzyme activity,inhibitor,,10 µM,remaining activity,33%
Cc1nccc(COC(=O)N2C[C@@H]3[C@@H](CNC(=O)c4ccc5[nH]nnc5c4)[C@@H]3C2)n1,cell-free assay,,competition with immobilised ligand,1 µM,remaining binding,100%
Cc1sc(C(=O)NC2COC2)cc1-n1cc(NC(=O)Nc2c(F)cccc2Cl)cn1,enzyme activity,inhibitor,,10 µM,remaining activity,107%
